# DYRK1A inh = blocks rat Dyrk1A kinase activity; Q63470; ADP-Glo luminescence, NFATc1 peptide; inhibition, % at 12.5 µM; actives 0.43% (n = 310,000); AID 504441;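 note: plate controls were vehicle with enzyme for no effect and no enzyme for full effect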
# NSD2 inh = NSD2 (human) methyltransferase inhibition | inhibition, % at 12.5 µM | AID 743445 | actives 0.54% (n = 310,000) | NSD2 peptide methylation, AlphaScreen, 120 min
# CDK5 p35 inh = CDK5/p35 (human) kinase inhibition; Q00535+Q15078; inhibition, % at 10 µM; actives 0.01% (n = 330,000); Recombinant CDK5/p35, ADP-Glo luminescence, 60 min;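 active = highest replicate inhibition of at least 50% and at least 75% of replicates reaching 50%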;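 note: plate controls were DMSO neutral control for no effect and GW8510 at 10 µM for full effect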
# Target sequence (Q00535 whole entry, looked up): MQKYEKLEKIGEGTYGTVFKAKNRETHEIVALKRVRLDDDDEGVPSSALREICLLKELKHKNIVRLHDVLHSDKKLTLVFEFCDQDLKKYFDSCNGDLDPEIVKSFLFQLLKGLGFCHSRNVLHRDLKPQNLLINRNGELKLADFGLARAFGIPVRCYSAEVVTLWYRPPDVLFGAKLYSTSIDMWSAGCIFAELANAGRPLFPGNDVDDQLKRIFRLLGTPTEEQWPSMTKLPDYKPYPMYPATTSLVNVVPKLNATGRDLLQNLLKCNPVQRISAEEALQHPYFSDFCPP
# Target sequence (Q15078 whole entry, looked up): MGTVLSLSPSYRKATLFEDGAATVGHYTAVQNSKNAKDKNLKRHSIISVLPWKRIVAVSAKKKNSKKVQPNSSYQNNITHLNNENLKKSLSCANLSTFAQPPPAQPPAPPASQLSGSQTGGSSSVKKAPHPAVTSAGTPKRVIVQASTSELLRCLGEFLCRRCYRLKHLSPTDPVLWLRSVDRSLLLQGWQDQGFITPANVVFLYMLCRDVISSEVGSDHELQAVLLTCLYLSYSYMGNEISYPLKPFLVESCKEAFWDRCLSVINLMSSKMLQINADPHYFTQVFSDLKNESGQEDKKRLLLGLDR
# dFosB activator = enhances mouse delta FosB homodimer DNA binding. activation, % at 25 µM. AID 493131. P13346. purified delta FosB, TAMRA-CDK5 oligo fluorescence polarization; percent of positive-control signal above neutral wells. actives 0.99% (n = 340,000);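 active = mean activation above about 17%, with every replicate also reaching it, limit read from the data, passing the limit was not always enough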
# SR-BI DiI-HDL act = activators of SR-BI mediated HDL lipid uptake; actives 0.096% (n = 320,000); AID 504775; CHO ldlA[mSR-BI] cells, DiI-HDL uptake fluorescence, 3 h; 100 = double the neutral-control signal; activation, % at 12.5 µM;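 active = mean replicate activation of at least 60% and every replicate at or above 60%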;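 note: 0% = median plate neutral-control signal and 100% = twice that signal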
#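 Test system: SR-BI-overexpressing, LDLR-lacking CHO cells; Medium: Ham's F12 with 0.5% BSA, HEPES 25 mM, pH 7.4; Schedule: 3 h, 37 °C; Technique: bottom-read fluorescence, 550/595 nm.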
# SR-BI HDL uptake = inhibitors of mouse SR-BI mediated HDL lipid uptake | ldlA[mSR-BI] CHO cells, DiI-HDL uptake fluorescence, 3 h | Q61009 | actives 0.96% (n = 320,000) | inhibition, % at 12.5 µM;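 active = mean replicate inhibition of at least 70% and a set share of replicates each scoring 70 or more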;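 note: 0% = median of neutral control wells and 100% = median of positive control wells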
# Active calls of the source: *; / = not tested or not shown. Compounds with a hit are over-represented: about 2.5% of the library has one in this group of screens. Cut-off read from the data, not from the text of the source, unless noted: active = inhibition above about 50%; inactive = the rest.
SMILES,DYRK1A inh,NSD2 inh,CDK5 p35 inh,dFosB activator,SR-BI DiI-HDL act,SR-BI HDL uptake
Cc1nn(C(=O)CCCC(=O)NCc2ccccc2)c2ccccc12,-3.6,2.2,0.4,-8.5,-24.3,24.4
Cc1cc(C)c2nc(NNC(=O)c3ccc(S(=O)(=O)N4CCCC(C)C4)cc3)sc2c1 (centres undefined),5.7,/,-0.1,4.3,-115.3,115.3*
CCN(CC)S(=O)(=O)c1cccc(C(=O)N/N=C/c2c(C)nn(-c3ccccc3)c2Cl)c1,-1.7,26.2,-1.5,5.1,-72.7,72.7*
CCOc1cc(/C=N\NC(=O)c2ccc(NC(=O)C(C)(C)C)cc2)ccc1OC(=O)c1cccc(C)c1,1.4,0.7,0.5,0.8,-23.0,23.0
O=C(Nc1cc(S(=O)(=O)N2CCCC2)ccc1OCC(F)(F)F)c1ccncc1,/,0.2,/,/,/,/
Cc1nc2nc(C)n(CCN3CCOCC3)c(=O)c2c(-c2cccc([N+](=O)[O-])c2)c1C(=O)CCCCCCCCCCN1CCC(c2ccccc2)(c2ccccc2)CC1,3.6,10.7,-1.2,36.9*,-23.7,23.7
Cc1cccc(NC2=C/C(=N/S(=O)(=O)c3cccs3)c3ccccc3C2=O)c1,-2.2,-1.6,0.8,0.1,-38.2,38.2
CC1(C(=O)Nc2cccc(C(F)(F)F)c2)Cc2c(-c3ccccc3)ccnc2O1 (centres undefined),/,-1.3,/,/,/,/
COc1cc(OC)cc(C(=O)NC(C(=O)NNC(=O)CN(C)S(=O)(=O)c2ccc(C)cc2)C(C)C)c1 (centres undefined),2.8,-0.9,0.2,-7.9,-5.4,5.4
COc1ccc(NC(=O)c2cn(-c3ccccc3)nc2-c2ccncc2)cc1,0.2,-0.4,-1.2,6.6,-49.3,49.3
Brc1ccc(/C=N/Nc2nc3ccccc3o2)cc1,-1.2,1.0,0.9,-6.4,-9.4,9.4
O=C(CSc1nnc(-c2ccccc2)n1-c1ccc(Cl)cc1)c1ccc(F)cc1,/,1.1,/,/,/,/
O=C(Cc1ccccc1)Nc1nnc(-c2cccc([N+](=O)[O-])c2)s1,-2.5,-0.9,1.3,-6.3,17.8,-17.8
Cc1ccc(NC(=O)Cn2cc(C=O)c3ccccc32)cc1C,-6.1,-5.0,1.1,20.1*,-10.7,10.7
COc1ccccc1NCCC(=O)O,1.5,-2.1,-0.2,-1.6,-0.5,0.5
COc1ccccc1Cn1[nH]nnc1=S,-5.3,101.2*,0.3,-2.0,2.3,-2.3
COc1ccc(-c2ccc(=O)n(Cc3c(F)cccc3Cl)n2)cc1,5.3,-3.6,1.3,-15.0,-7.5,7.5
CCCCn1c(N)c(N(C)C(=O)C2CCCC2)c(=O)[nH]c1=O,-2.2,-2.9,0.9,-3.0,14.0,-14.0
COc1cc(C(=O)Nc2cccc(S(=O)(=O)N3CCCC3)c2)c([N+](=O)[O-])cc1OC,12.3,1.2,0.6,-7.5,-74.3,74.3*
COc1ccc(-c2ccc(NCCC3=CCCCC3)nn2)cc1OC,1.2,-1.4,-1.9,0.7,-74.9,74.9*
COc1cc(/C=N/NC(=O)c2cccc([N+](=O)[O-])c2)ccc1OCc1ccccc1,2.2,-0.8,0.3,-4.4,-88.6,88.6*
CC(C)[C@H]1/C(=C/C2CC2)N2C(=O)C[C@H](c3cccc(C(F)(F)F)c3)N=C2N1Cc1ccc2c(c1)OCO2,/,-1.7,/,/,/,/
NC1=NC(=Nc2ccccc2)c2ccccc21,-5.2,-2.1,0.8,-2.0,4.7,-4.7
Cc1ccc(OCCn2cc(/C=C(\C#N)C(=O)NCC3CCCO3)c3ccccc32)cc1C (centres undefined),2.0,0.2,0.5,-16.0,-75.6,75.6*
Cc1ccc(-c2cc(-c3nnc(SCC(=O)NC4CCCCC4)n3N)[nH]n2)cc1,/,-12.2,/,/,/,/
SMILES,DYRK1A inh,NSD2 inh,CDK5 p35 inh,dFosB activator,SR-BI DiI-HDL act,SR-BI HDL uptake
CC(C)(C)C(=O)Nc1ccc(C(=O)N/N=C/c2ccccc2OC(=O)c2ccc(Cl)cc2)cc1,1.7,-3.2,-2.3,-9.5,-96.7,96.7*
Cc1cccc2sc(NNC(=O)c3ccc(S(=O)(=O)N4CC(C)CC(C)C4)cc3)nc12 (centres undefined),5.0,/,-1.4,-1.2,-130.8,130.8*
COc1cc(/C=C2\CC/C(=C\c3cc(OC)c(O)c(OC)c3)C2=O)cc(OC)c1O,2.4,61.7*,0.8,-54.0,-48.5,48.5
CCOC(=O)CSc1nc(N2CCOCC2)c2c(c1C#N)CC(C)(C)OC2,0.8,-1.8,-0.5,-13.1,415.8*,-415.7
COc1ccc(NC(=O)C2CCN(C(=O)C3CC(=O)N(c4ccc(C)cc4)C3)CC2)c(OC)c1 (centres undefined),2.5,-2.9,-0.3,-2.3,-78.6,78.6*
CSc1ccc(C(C(C(=O)c2cccs2)N2CCOCC2)N2CCOCC2)cc1 (centres undefined),-0.2,1.2,-0.3,-5.5,65.3*,-65.3
O=C(Nc1ccc(Cl)cc1Cl)NC1CCCC1,-0.6,-1.2,0.5,-2.6,-4.1,4.1
OC(CNc1ccnc2cc(Cl)ccc12)CNC1CCCCC1 (centres undefined),6.4,37.5,0.5,25.5*,0.2,-0.2
COc1cc(CC(=O)N2CCc3ccccc32)cc(OC)c1OC,6.7,/,-2.4,1.6,17.6,-17.6
CCn1c(C)nc2cc(C(=O)N/N=C(\C)c3ccc(OC)cc3O)ccc21,/,3.8,-0.7,-6.6,-88.3,88.3*
COc1cccc(NC(=O)c2sc3ncn(CC(=O)N4CCN(c5ccccn5)CC4)c(=O)c3c2C)c1,2.0,/,0.5,-8.3,-78.9,78.9*
O=C(c1ccccc1)N1N=C(c2ccccc2)CC1c1ccccc1O (centres undefined),-5.8,0.7,-3.6,-0.1,15.6,-15.6
Cc1cc(NC(=O)CCN2C(=O)/C(=C/c3ccccc3F)SC2=S)no1,/,-2.5,/,/,/,/
COc1ccc(OC)c(/C=N/NC(=O)c2cc3c(OC)c(OC)ccc3[nH]2)c1,2.8,0.3,0.6,3.9,-71.9,71.9*
CCOc1ccc(/C=C2\SC(=S)N(CC(=O)Nc3ccccn3)C2=O)cc1,2.4,-0.9,-0.5,21.8*,-10.6,10.6
OC1CCCC1NCc1ccnc2cc(Cl)ccc12 (centres undefined),1.4,-0.5,1.7,-2.3,3.0,-3.0
COc1ccc(Cl)cc1NC(=O)CN(C)CC(=O)Nc1ccccc1N1CCOCC1,-3.1,-2.5,-3.7,-16.1,-77.8,77.8*
O=C1C(=NO)CCc2ccccc21,5.7,77.2*,1.8,-12.9,-5.6,5.6
Cn1c(C(=O)O)c(C=O)c2ccccc21,0.6,-5.5,0.6,-7.7,15.0,-15.0
CCOC(=O)N1CCN(S(=O)(=O)N2CCCC(C(=O)NCc3cc(Br)ccc3OC)C2)CC1 (centres undefined),/,-1.0,/,/,/,/
CCC(=O)N1CCC1(C)C(=O)NCc1ccccc1SC (centres undefined),/,-0.5,/,/,/,/
COc1ccc(-c2nn(-c3ccccc3)cc2/C=N/Nc2ccc(S(N)(=O)=O)cc2[N+](=O)[O-])cc1OC,-2.1,-0.5,0.0,0.0,-78.9,79.0*
O=C(Cn1c(O)c(/C=C2\C=Nc3ccccc32)sc1=O)Nc1ccc2c(c1)OCO2,3.0,2.0,1.5,36.4*,-34.7,34.7
CN(c1ccccc1)c1cc(Br)nc(Br)c1,-2.8,-4.3,-2.0,-4.0,-7.1,7.1
